Most compounds without a hit are left out; they make up all but 3.2% or so of the library.
mABHD4 FP: ABHD4 (mouse) inhibition, primary FP screen; Q8VD66; purified mABHD4, FP-Rh probe fluorescence polarization; inhibition, % at 8.92 µM; hit rate 0.54% among 370,000; AID 720543;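 active means inhibition exceeding the mean over every tested compound plus 3 SD, cut at about 30% in these data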
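Assay system: mABHD4 protein; medium: HEPES pH 7.0, NaCl, Pluronic buffer; dosing: 8.92 µM, single dose; schedule: 45 min + 60 min at 25 °C; signal: FP readout, ex 525 nm / em 598 nm; read-out: normalized percent inhibition of probe labeling; repeats: single replicate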
DAGLB inh: diacylglycerol lipase beta (human) inhibition; Q8NCG7; HEK293T DAGLB membrane lysate, EnzChek fluorogenic substrate; inhibition, % at 5.17 µM; hit rate 0.059% among 340,000; AID 504411; in the data active means inhibition above about 34%
Target sequence (Q8NCG7 whole entry, looked up): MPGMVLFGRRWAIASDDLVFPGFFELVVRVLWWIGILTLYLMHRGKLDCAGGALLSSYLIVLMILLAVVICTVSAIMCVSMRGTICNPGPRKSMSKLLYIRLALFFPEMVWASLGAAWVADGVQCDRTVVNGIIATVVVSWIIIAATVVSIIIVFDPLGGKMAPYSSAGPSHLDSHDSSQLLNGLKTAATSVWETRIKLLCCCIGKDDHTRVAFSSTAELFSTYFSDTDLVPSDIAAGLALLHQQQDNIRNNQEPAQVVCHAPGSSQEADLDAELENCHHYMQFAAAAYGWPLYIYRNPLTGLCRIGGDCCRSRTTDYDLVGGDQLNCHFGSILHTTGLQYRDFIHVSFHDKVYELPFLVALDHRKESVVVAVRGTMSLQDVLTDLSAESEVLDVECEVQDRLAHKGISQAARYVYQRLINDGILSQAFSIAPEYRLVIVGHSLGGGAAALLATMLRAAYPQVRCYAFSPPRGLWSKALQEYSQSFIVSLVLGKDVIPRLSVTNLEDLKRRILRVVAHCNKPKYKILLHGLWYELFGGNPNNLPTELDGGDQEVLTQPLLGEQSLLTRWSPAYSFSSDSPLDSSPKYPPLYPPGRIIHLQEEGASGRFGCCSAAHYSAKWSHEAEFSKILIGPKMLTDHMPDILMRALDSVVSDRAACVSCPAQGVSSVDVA
HTRA1 inh: inhibitors of human serine peptidase HTRA1 | recombinant HTRA1, FP-rhodamine activity-based probe, fluorescence polarization | hit rate 0.5% among 340,000 | inhibition, % at 5.96 µM; in the data active means inhibition above about 36%
PRMT1 inh: PRMT1 (human) inhibition, primary screen. recombinant PRMT1, activity-based probe fluorescence polarization. inhibition, % at 2.79 µM. hit rate 1.3% among 370,000;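 active means inhibition above about 21% made by adding two undisclosed values, limit read from the data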
rCAG binder: molecules binding r(CAG) RNA repeats; hit rate 1.3% among 370,000; inhibition, % at 3 µM; r(CAG) RNA repeat, TO-PRO-1 dye displacement fluorescence;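 active means inhibition above the plate cutoff, the mean of all test compounds on that plate plus 3 SD, cut at about 35% in these data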;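 further: higher means more dye released from RNA so lower well fluorescence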
LEDGF integ inh: blocks HIV-1 LEDGF/p75-dependent DNA integration | TR-FRET IN-LEDGF/p75 DNA integration, Eu/Cy5 | inhibition, % at 3.7 µM | hit rate 0.64% among 370,000 | AID 743269;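 active means inhibition above the screen-wide mean plus 3 SD, cut at about 13% in these data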;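 further: signal is the Cy5 over europium emission ratio at 671 and 618 nm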
ABHD4 confirm: ABHD4 (mouse) inhibition, FP confirmation. inhibition, % at 8.92 µM. hit rate 55% among 1,800. shares compounds with mABHD4 FP. purified mABHD4, FP-Rh probe fluorescence polarization;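 active means mean inhibition across replicates above the hit cutoff set in the primary screen, cut at about 30% in these data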
Of the large screens only hits and unclear results are named; the others gave an inactive call (follow-up assays come after a bar, where shown).

CCCc1cc(=O)[nH]c(SCC(=O)NC2CCCCC2)n1	mABHD4 FP 93 | ABHD4 confirm inactive
CN1CCS/C1=C/C=C1/SC(=S)N(Cc2ccccc2)C1=O	mABHD4 FP 86 | ABHD4 confirm inactive
Cc1cccc(N2C(=O)SC(N(C)c3ccccc3)C2=O)c1 (configuration not stated)	mABHD4 FP 64 | ABHD4 confirm inactive
Oc1ccc(/C=N/Nc2nc(N3CCCC3)nc(N3CCCC3)n2)cc1O	mABHD4 FP 30 | ABHD4 confirm inactive
CCOc1ccc(C(=O)Nc2ccc(N3CCN(S(C)(=O)=O)CC3)cc2)cc1[N+](=O)[O-]	none
COc1ccc2nc(NC(=O)Nc3cccc4ccccc34)sc2c1	mABHD4 FP 30 | ABHD4 confirm inactive
Cn1nc(C(C)(C)C)cc1C(=O)Nc1nc2c(s1)C(=O)CC(C)(C)C2	none
COc1ccc(C2c3[nH]c4ccccc4c3C[C@H]3C(=O)N(c4ccccc4C(=O)N4CCC(C(=O)O)CC4)C(=O)N23)cc1 (some centres not stated)	none
CCc1nc2ccc(C(=O)Nc3cc(-c4ccccc4)ccc3OC)cn2c1N(CC)Cc1cccc(Br)c1	mABHD4 FP 31 (no result: DAGLB inh, HTRA1 inh) | ABHD4 confirm inactive
CN(C)CCCNC(=S)N(CCCO)Cc1cc2cc3c(cc2[nH]c1=O)OCO3	none
CCC[C@@H](CN1CCC[C@H]1CN1C(N)=NC[C@H]1CC(C)C)N1C[C@@H]([C@H](C)CC)N(CCc2ccc(Cl)c(Cl)c2)C1=N	mABHD4 FP 38 | ABHD4 confirm 34
CC(=O)Nc1ccc(Nc2c3c4c(cccc4n(C)c2=O)C(=O)c2ccccc2-3)cc1	mABHD4 FP 31, PRMT1 inh 71 | ABHD4 confirm 33
CCN(CC)S(=O)(=O)c1ccc(N2CCOCC2)c(NC(=O)c2cccc3c(=O)c(C)c(-c4ccccc4)oc23)c1	mABHD4 FP 33 | ABHD4 confirm 37
Cc1cccc(N(CC(=O)NCc2ccc3c(c2)OCO3)C(=O)CCC(=O)Nc2ccccn2)c1	mABHD4 FP 40 | ABHD4 confirm inactive
COC(=O)c1ccccc1N1C(=O)C2C(C1=O)[C@H]1C=C[C@@H]2C1 (some centres not stated)	none
CSc1ccc(C=NNc2ccc(S(=O)(=O)Nc3ccccc3C(=O)O)cc2[N+](=O)[O-])cc1	mABHD4 FP 32 | ABHD4 confirm 78
CCOc1ccc(N2C(=O)C3CC(C)=C(C)CC3C2=O)c([N+](=O)[O-])c1 (configuration not stated)	none
CC(=O)NC1(C(F)(F)F)N=C2SCCN2C1=O (configuration not stated)	none
CN(C(=S)Nc1ccc(SC(F)F)cc1)c1ccc(O)cc1	mABHD4 FP 45, PRMT1 inh 30 | ABHD4 confirm inactive
Cc1cccc(C)c1NC(=O)c1c(O)c2ccccc2[nH]c1=O	none
F[B-](F)(F)COCc1ccccc1Br	mABHD4 FP 80 | ABHD4 confirm 70
CCSC1=N/C(=C\c2ccc(-c3ccccc3[N+](=O)[O-])o2)C(=O)S1	mABHD4 FP 37 | ABHD4 confirm inactive
N#C/C(C(N)=O)=c1/ccc2c(c1)N1C3=C(CCCC3)CC3CCCCC31N=2 (configuration not stated)	mABHD4 FP 49 (no result: DAGLB inh, HTRA1 inh) | ABHD4 confirm 49
Fc1ccc(N2CN(Cc3cccnc3)CNC2=S)cc1	none (no result: DAGLB inh, HTRA1 inh)
COc1ccc(CCC(=O)Nc2nc3c(s2)CN(C)CC3)cc1OC	mABHD4 FP 89 | ABHD4 confirm inactive
Cc1ccc(-n2cccc2/C=C2\C(=N)N3N=C(C(C)C)SC3=NC2=O)cc1	none
COc1ccc(CCC(=O)NNC(=O)Nc2ccc(OC)c(OC)c2)cc1	none
O=C1C(Cl)=C(Nc2ccc(O)cc2)C(=O)c2ccccc21	mABHD4 FP 41, PRMT1 inh 36 | ABHD4 confirm 54
COc1cc(/C=N/NC(=S)NC2CC3C=CC2C3)cc(OC)c1OC (configuration not stated)	mABHD4 FP 30 (no result: DAGLB inh, HTRA1 inh) | ABHD4 confirm 38
CCOC(=O)c1c(C)oc2ccc(OC(=O)N3CCOCC3)cc12	mABHD4 FP 40 | ABHD4 confirm 40
CCOc1ccccc1C(=O)NCC(=O)OCc1csc(CC(=O)Nc2ccc(C)cc2)n1	mABHD4 FP 36 | ABHD4 confirm inactive
COC(=O)CNC(=O)c1cc(OC)cc(OC)c1	none
CCOC(=O)C1=C(C)N(c2ccccc2)C(=O)/C1=C\c1cccs1	none
CCN(CC)CCNc1cccc2sc3ccccc3c(=O)c12	none
Cc1cc(-c2n[nH]c(=S)n2CC(C)C)cs1	mABHD4 FP 32 | ABHD4 confirm inactive
Cc1cc(C(=O)COc2ccccc2[N+](=O)[O-])c(C)n1C1CC1	none
CCN(CC(=O)Nc1c(F)cccc1F)C(=O)/C=C/c1ccc(C)o1	none
Oc1ccc(N=Cc2cc(Br)c(N3CCOCC3)o2)cc1	mABHD4 FP 42 | ABHD4 confirm inactive
Cc1ccc(C=C2C(=O)c3ccccc3C2=O)o1	none
Cc1cccn2c(CNCCSc3nccn3C)c(C(=O)N3CCCCC3)nc12	mABHD4 FP 35 | ABHD4 confirm inactive
CCc1ccc([C@@H]2CC=C(C(=O)O)[C@H](c3ccc(Br)cc3)N2S(=O)(=O)c2ccc(C)cc2)cc1	none
O=C(CSc1c2c(nc3ccccc13)CCCC2)NCc1ccco1	none
COc1ccc(C(=O)NCc2ccc(N3CCN(C)CC3)cc2)cc1	none
O=C(CCN1C(=O)C2C3C=CC(C3)C2C1=O)NC1CCCCC1 (configuration not stated)	mABHD4 FP 88 | ABHD4 confirm inactive
Cc1nn(-c2ccccc2)c2c1C(c1ccc([N+](=O)[O-])cc1)C(C#N)=C(N)O2 (configuration not stated)	mABHD4 FP 42 | ABHD4 confirm inactive
CCCCC#Cc1ccccc1COC[B-](F)(F)F	mABHD4 FP 75 (no result: DAGLB inh, HTRA1 inh) | ABHD4 confirm 75
CC1(C)CC(=O)C2=C(C1)NC1=C(C(=O)c3ccccc31)C2c1ccccc1 (configuration not stated)	mABHD4 FP 51 | ABHD4 confirm 47
CNc1cncc(-c2cccc(C(=O)NCCN(C)C)c2)n1	none (no result: DAGLB inh, HTRA1 inh)
Cc1occc1-c1nnc(SCC(=O)N2CCc3ccccc32)o1	none
CC1(C)CC(=O)C2=C(C1)NC1=C(C(=O)c3ccccc31)C2c1cccnc1 (configuration not stated)	none
C[C@H]1CN([C@@H](C)CO)S(=O)(=O)c2ccc(Br)cc2O[C@H]1CN(C)Cc1ccccc1	mABHD4 FP 75 | ABHD4 confirm inactive
CCOc1ccc(CCNC(=O)CS(=O)Cc2nc(-c3ccc(C)cc3)oc2C)cc1 (configuration not stated)	mABHD4 FP 30 | ABHD4 confirm inactive
CN(C)CCCNC(=O)c1ccc(-c2nc(-c3ccc(Cl)cc3)cs2)cc1	none
Cc1cc(/C=C2/C(=O)NN(c3ccccc3)C2=O)c(C)n1-c1ccc(O)cc1	mABHD4 FP 34 | ABHD4 confirm inactive
COc1ccc(C(O)CNc2ccc(C)cc2)cc1 (configuration not stated)	none
COc1ccc(/C=C2\SC(=S)N(CCCC(=O)Nc3cccc(C(=O)O)c3)C2=O)cc1OC	none
